The text below walks through data of ChEMBL document CHEMBL1153486, “Discovery of a class of potent gap-junction modifiers as novel antiarrhythmic agents” (Bioorg Med Chem Lett, 2009).

Calls of active or inactive are those of the source. The rule behind the calls is not given here.

Series [1] in a line: Stability in rat plasma after 3 hrs. As to conditions: read-out: Stability. The series is classed as ADME, cell-free. In outline:
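Rat plasma incubation for 3 h; stability reported as percent of compound remaining.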

Series [2] relates to Mus musculus. Briefly: Antiarrhythmic activity in calcium chloride-induced mouse arrhythmia model assessed as prolongation of time to conduct cardiac block at 10 pmol/kg, iv relative to control. The series is classed as functional, Heart. In short, it runs like this: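 Mice received an intravenous infusion of CaCl2 after IV test compound. The read-out was time to cardiac conduction block, expressed as percent increase over control. Values are means of at least three experiments with standard deviation.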

A short description of series [3]: Metabolic stability in rat liver microsomes assessed as half life. The series is classed as ADME, Microsome.
Series [4] in a line: Volume of distribution at steady state in CD1 mouse at 1 mg/kg, iv. In kind it is ADME, organism-based. As to conditions: in vivo, read-out: Vdss. Set-up: dose 1 mg/kg, route intravenous. In outline: (§1)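 CD-1 mice were dosed IV at a nominal 1 mg/kg (actual 0.77 mg/kg or 1.6 mg/kg for some compounds) and PO at 5 mg/kg. Parameters were derived from mean drug concentration, N = 3 animals/time point.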

Series [5] is described as follows: Clearance in CD1 mouse at 1 mg/kg, iv. The series is classed as ADME, organism-based. Set-up: dose 1 mg/kg, route intravenous. As to conditions: in vivo. In short, it runs like this:
as §1

The nature of series [6]: Inhibition of CYP450. The series is classed as ADME.
A short description of series [7]: Cmax in CD1 mouse at 5 mg/kg, po. In kind it is ADME, organism-based. Set-up: dose 5 mg/kg, route oral. As to conditions: in vivo. In short, it runs like this:
as §1

Series [8] concerns Mus musculus. Briefly: Antiarrhythmic activity in calcium chloride-induced mouse arrhythmia model assessed as prolongation of time to conduct cardiac block at 1 to 30 mg/kg, po relative to control. In kind it is functional, organism-based. As to conditions: Heart. In short, it runs like this: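 Compounds were given orally at 1–30 mg/kg to mice, which then received an intravenous CaCl2 infusion. The read-out was prolongation of time to conduction block versus control.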

Series [9] in a line: AUC in CD1 mouse at 5 mg/kg, po. In kind it is ADME, organism-based. Set-up: dose 5 mg/kg, route oral. As to conditions: plasma. In outline:
as §1

Series [10] addresses Voltage-gated inwardly rectifying potassium channel KCNH2 (Homo sapiens, UniProt Q12809). Briefly: Inhibition of human ERG.
Series [11] can be described thus: Metabolic stability in human liver microsomes assessed as half life. The series is classed as ADME, Microsome.
Series [12] is described as follows: Oral bioavailability in CD1 mouse at 5 mg/kg. In kind it is ADME, organism-based. As to conditions: in vivo. In short, it runs like this: as §1
Series [13] can be described thus: Tmax in CD1 mouse at 5 mg/kg, po. The series is classed as ADME, organism-based. Set-up: dose 5 mg/kg, route oral. As to conditions: in vivo. In short, it runs like this:
as §1

Series [14] in a line: Half life in CD1 mouse at 1 mg/kg, iv. In kind it is ADME, organism-based. Set-up: dose 1 mg/kg, route intravenous. As to conditions: in vivo. In outline:
as §1

Series [15] is described as follows: Half life in CD1 mouse at 5 mg/kg, po. The series is classed as ADME, organism-based. Set-up: dose 5 mg/kg, route oral. As to conditions: in vivo. In outline: as §1
A short description of series [16]: Half life in CD1 mouse at 1.6 mg/kg, iv. In kind it is ADME, organism-based. Set-up: dose 1.6 mg/kg, route intravenous. As to conditions: in vivo. In short, it runs like this:
as §1

Series [17] is described as follows: Half life in CD1 mouse at 5 mg/kg, po. As to conditions: in vivo.
Series [18] can be described thus: AUC in dog at 7.8 mg/kg, po. As to conditions: plasma. Set-up: dose 7.8 mg/kg, route oral. The series is classed as ADME, organism-based, Canis lupus familiaris. In outline:
(§2)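 Dogs were dosed IV at 1 mg/kg and PO at 5 mg/kg; one compound was given 2.3 mg/kg IV and 7.8 mg/kg oral. Values are means of at least three animals, or two animals where no SD is given.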

Series [19] in a line: Cmax in dog at 7.8 mg/kg, po. The series is classed as ADME, organism-based, Canis lupus familiaris. Set-up: dose 7.8 mg/kg, route oral. As to conditions: in vivo. In short, it runs like this: as §2
Series [20] in a line: Oral bioavailability in dog at 7.8 mg/kg. The series is classed as ADME, organism-based, Canis lupus familiaris. As to conditions: in vivo. In short, it runs like this:
as §2

The nature of series [21]: Tmax in dog at 7.8 mg/kg, po. In kind it is ADME, organism-based, Canis lupus familiaris. Set-up: dose 7.8 mg/kg, route oral. As to conditions: in vivo.
The nature of series [22]: Half life in dog at 7.8 mg/kg, po. In kind it is ADME, organism-based, Canis lupus familiaris. Set-up: dose 7.8 mg/kg, route oral. As to conditions: in vivo. In short, it runs like this: as §2
Series [23] can be described thus: Cmax in CD1 mouse at 5 mg/kg, po. As to conditions: in vivo.
The nature of series [24]: Volume of distribution at steady state in dog at 2.3 mg/kg, iv. As to conditions: in vivo, read-out: Vdss. The series is classed as ADME, organism-based, Canis lupus familiaris. Set-up: dose 2.3 mg/kg, route intravenous. In outline:
as §2

The test system of series [25] is Mus musculus. The series can be described thus: AUC in CD1 mouse at 5 mg/kg, po. As to conditions: in vivo.
Series [26] can be described thus: Clearance in dog at 2.3 mg/kg, iv. The series is classed as ADME, organism-based, Canis lupus familiaris. Set-up: dose 2.3 mg/kg, route intravenous. As to conditions: in vivo. In outline: as §2
The test system of series [27] is Mus musculus. Briefly: Oral bioavailability in CD1 mouse at 1.6 mg/kg. In kind it is ADME, organism-based. As to conditions: in vivo.
Series [28] in a line: Tmax in CD1 mouse at 5 mg/kg, po. As to conditions: in vivo.
A short description of series [29]: Volume of distribution at steady state in CD1 mouse at 1.6 mg/kg, iv. The series is classed as ADME, organism-based. Set-up: dose 1.6 mg/kg, route intravenous. As to conditions: in vivo, read-out: Vdss. In short, it runs like this: as §1
Series [30] can be described thus: Half life in dog at 2.3 mg/kg, iv. In kind it is ADME, organism-based, Canis lupus familiaris. Set-up: dose 2.3 mg/kg, route intravenous. As to conditions: in vivo. In outline:
as §2

Voltage-gated inwardly rectifying potassium channel KCNH2, sequence (Q12809 whole entry): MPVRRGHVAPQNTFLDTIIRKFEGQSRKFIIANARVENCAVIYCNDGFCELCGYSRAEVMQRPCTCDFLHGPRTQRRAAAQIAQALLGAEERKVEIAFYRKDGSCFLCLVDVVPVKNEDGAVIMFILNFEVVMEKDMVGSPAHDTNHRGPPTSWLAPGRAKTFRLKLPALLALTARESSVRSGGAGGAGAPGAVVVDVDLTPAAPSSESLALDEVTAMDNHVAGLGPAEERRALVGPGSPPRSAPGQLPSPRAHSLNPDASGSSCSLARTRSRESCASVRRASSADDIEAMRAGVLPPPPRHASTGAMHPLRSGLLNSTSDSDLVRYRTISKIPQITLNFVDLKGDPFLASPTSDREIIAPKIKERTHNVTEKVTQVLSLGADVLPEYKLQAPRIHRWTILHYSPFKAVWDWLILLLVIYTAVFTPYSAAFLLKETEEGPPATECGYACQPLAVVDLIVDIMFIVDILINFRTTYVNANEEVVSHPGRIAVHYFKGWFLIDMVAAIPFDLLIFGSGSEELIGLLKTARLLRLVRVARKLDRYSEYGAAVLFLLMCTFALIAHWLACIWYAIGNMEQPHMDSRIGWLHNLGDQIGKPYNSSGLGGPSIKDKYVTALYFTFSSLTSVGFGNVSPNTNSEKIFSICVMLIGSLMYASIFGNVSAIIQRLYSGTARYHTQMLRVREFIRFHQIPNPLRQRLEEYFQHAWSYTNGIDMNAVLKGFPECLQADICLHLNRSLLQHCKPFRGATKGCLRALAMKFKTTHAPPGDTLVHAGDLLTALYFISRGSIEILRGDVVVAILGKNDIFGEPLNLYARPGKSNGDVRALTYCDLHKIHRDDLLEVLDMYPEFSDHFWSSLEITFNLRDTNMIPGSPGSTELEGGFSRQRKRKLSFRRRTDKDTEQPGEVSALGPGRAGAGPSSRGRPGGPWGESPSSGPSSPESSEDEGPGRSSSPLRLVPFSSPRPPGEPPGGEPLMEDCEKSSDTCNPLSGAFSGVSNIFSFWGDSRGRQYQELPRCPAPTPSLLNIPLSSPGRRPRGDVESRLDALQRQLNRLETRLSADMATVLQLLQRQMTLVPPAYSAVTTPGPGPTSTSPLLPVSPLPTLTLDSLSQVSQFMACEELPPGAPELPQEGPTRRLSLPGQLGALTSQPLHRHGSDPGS

With `NCC(=O)N1C[C@H](NC(=O)c2ccccc2)C[C@H]1C(=O)N[C@@H]1CCOC1`, the remaining at 3 h in series [1] amounted to 100%. Also, in [2], the Activity is on record as 143.5%.
On to `NCC(=O)N1C[C@H](NC(=O)c2ccccc2)C[C@H]1C(=O)NC1CCOCC1`, for which, in [1], the remaining at 3 h stood at 81%. In addition, in series [2], the Activity came out at 99.4%.
Turning to `CC(=O)NCC(=O)N1C[C@H](NC(=O)c2ccccc2)C[C@H]1C(=O)O`, the half-life in series [3] was more than 30 min; in series [11], more than 30 min; in series [14] it was 18 min; in series [15] it was 72 min. In [4], the Vd turned out to be 0.3 L/kg. The same compound showed a clearance in [5] of 24 mL/min/kg. Besides, the Activity entry in series [6] is “Not Active”; in series [10], “Not Active”; in series [2], 165.7%. In addition, the Cmax in [7] was found to be 38 ng/mL. For the same compound, the outcome in series [8] was Active. The compound further gave an AUC in series [9] of 66 ng·h/mL. The remaining at 3 h in series [1] was found to be 100%. The bioavailability in series [12] is 2%. Further, the Tmax in series [13] came to 15 min.
As to `COC(=O)[C@@H]1C[C@@H](NC(=O)c2ccccc2)CN1C(=O)CNC(=O)OC(C)(C)C`, in [1], the remaining at 3 h stood at 0%. Moreover, the Activity in [2] is 166.3%.
The corresponding values for `NCC(=O)N1C[C@H](NC(=O)c2ccccc2)C[C@H]1C(=O)NC1CCCC1` are 90% and 110.6%.
In the case of `O=CNCC(=O)N1C[C@H](NC(=O)c2ccccc2)C[C@H]1C(=O)O`, the half-life is 24 min in series [16]; more than 30 min in [3]; 84 min in [17]; 372 min in series [22]; more than 30 min in series [11]; 90 min in series [30]. Further, the area under the curve (AUC) in [18] was determined as 3820 ng·h/mL; in series [25], 144 ng·h/mL. Besides, the Cmax in series [19] was 737 ng/mL; in series [23] it was 89 ng/mL. Moreover, the bioavailability in series [20] was found to be 13%. Also, the Tmax came out at 84 min in [21] and 15 min in [28]. For the same compound, the Activity result in [6] was “Not Active”; in [10] it was “Not Active”; in [2], 170.4%. Also, the results for the Vd in series [24] and in series [29] were 0.4 L/kg and 0.2 L/kg, respectively. The result in [8] was Active. In addition, the clearance in [26] was 5 mL/min/kg. In addition, in series [27], the F is given as 2%. Further, the remaining at 3 h in series [1] came to 100%.
Consider `CC(C)(C)NC(=O)[C@@H]1C[C@@H](NC(=O)c2ccccc2)CN1C(=O)CN`, for which the remaining at 3 h in series [1] turned out to be 99%. The Activity in [2] is reported as 135.7%.
Regarding `CC(C)(C)OC(=O)NCC(=O)N1C[C@H](NC(=O)c2ccccc2)C[C@H]1C(=O)O`, in [1], the remaining at 3 h came out at 100%. In series [2], the Activity stood at 156.2%.
The corresponding values for `CC(C)[C@@H](C)NC(=O)[C@@H]1C[C@@H](NC(=O)c2ccccc2)CN1C(=O)CN` are 89% and 120.1%.
